The text below walks through data of ChEMBL document CHEMBL1124473, “Synthesis and antiproliferative effects of novel 5'-fluorinated analogues of 5'-deoxy-5'-(methylthio)adenosine” (J Med Chem, 1989).

Test [1] concerns L5178Y. Nature of the test: Compound was evaluated for its ability to inhibit growth by 50% at 48 hr in L5178Y murine leukemia cells. In kind it is functional, cell-based. Conditions: Mus musculus.
Test [2] concerns L1210. Nature of the test: Compound was evaluated for its ability to inhibit growth by 50% at 48 hr in L1210 murine leukemia cells. In kind it is functional, cell-based. The conditions noted are these: Mus musculus, L1210, 48 h.
The test system of test [3] is L1210. Nature of the test: Compound was evaluated for effect on polyamine pools in the L1210 murine leukemia cell lines by the inhibition of put at 200 uM. In kind it is functional, Mus musculus.
In test [4] the test system is L1210. Nature of the test: Compound was evaluated for effect on polyamine pools in the L1210 murine leukemia cell lines by the inhibition of spermidine synthase at 200 uM. The test is classed as functional, Mus musculus.
The subject of test [5] is L1210. Nature of the test: Compound was evaluated for effect on polyamine pools in the L1210 murine leukemia cell lines by the inhibition of spermine synthase at 200 uM. In kind it is functional, Mus musculus.
Test [6] has as its system L5178Y. Nature of the test: Compound was evaluated for effect on polyamine pools in the L5178Y murine leukemia cell lines by the inhibition of put at 200 uM. The test is classed as functional, Mus musculus.
The test system of test [7] is L5178Y. Nature of the test: Compound was evaluated for effect on polyamine pools in the L5178Y murine leukemia cell lines by the inhibition of spermidine synthase at 200 uM. In kind it is functional, Mus musculus.
The test system of test [8] is L5178Y. Nature of the test: Compound was evaluated for effect on polyamine pools in the L5178Y murine leukemia cell lines by the inhibition of spermine synthase at 200 uM. In kind it is functional, Mus musculus.
Test [9] deals with L5178Y. Nature of the test: Inhibition of growth of L5178Y murine leukemia cell line in percent of control at 200 uM. In kind it is functional, Mus musculus. Further details: scale not given: the % may be the effect or the level left. Put shortly:
(§1)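 Cultures in RPMI 1640 with 10% Nu Serum IV and HEPES/MOPS buffer, treated at 0 h with the listed concentration from DMSO stock diluted in serum-free medium. Cell number by electronic particle counting after 48 h, expressed as % of untreated control. Average of at least three separate experiments.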

The subject of test [10] is L1210. Nature of the test: Inhibition of growth of L1210 murine leukemia cell line in percent of control at 200 uM. The test is classed as functional, Mus musculus. Further details: scale not given: the % may be the effect or the level left. Put shortly:
as §1

Test [11] addresses T1, S-methyl-5'-thioadenosine phosphorylase (Mus musculus, UniProt Q9CQ65).
T1 sequence (Q9CQ65 whole entry): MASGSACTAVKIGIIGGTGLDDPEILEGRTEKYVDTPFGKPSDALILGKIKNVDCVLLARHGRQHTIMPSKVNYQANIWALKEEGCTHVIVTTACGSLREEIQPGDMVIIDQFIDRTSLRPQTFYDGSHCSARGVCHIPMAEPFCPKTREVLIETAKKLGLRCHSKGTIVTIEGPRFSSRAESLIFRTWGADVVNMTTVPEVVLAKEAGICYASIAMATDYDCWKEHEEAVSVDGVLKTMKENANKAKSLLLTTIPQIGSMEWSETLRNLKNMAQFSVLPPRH
Nature of the test: Compound was evaluated for the inhibition of mouse liver MTA phosphorylase. Put shortly:
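Mouse liver enzyme, partially purified (acid precipitation, 65 °C heat step, DEAE-Sephacel). 0.1 mL reaction: 4 μmol potassium phosphate pH 7.4, 0.1 μmol DTT, 20 μg BSA, 50 nmol MTA, ~2 × 10^5 cpm [methyl-3H]MTA; 10 min, 37 °C. Stopped with charcoal/TCA; [3H]MTRP in supernatant counted by liquid scintillation.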

Test [12] has as its system L1210. Nature of the test: Compound was evaluated for effect on polyamine pools in the L1210 murine leukemia cell lines by the inhibition of put at 600 uM. The test is classed as functional, Mus musculus.
The test system of test [13] is L1210. Nature of the test: Compound was evaluated for effect on polyamine pools in the L1210 murine leukemia cell lines by the inhibition of spermidine synthase at 600 uM. The test is classed as functional, Mus musculus.
For test [14], the system named is L5178Y. Nature of the test: Compound was evaluated for effect on polyamine pools in the L5178Y murine leukemia cell lines by the inhibition of put at 60 uM. In kind it is functional, Mus musculus.
Test [15] relates to L5178Y. Nature of the test: Compound was evaluated for effect on polyamine pools in the L5178Y murine leukemia cell lines by the inhibition of spermidine synthase at 60 uM. The test is classed as functional, Mus musculus.
The test system of test [16] is L5178Y. Nature of the test: Compound was evaluated for effect on polyamine pools in the L5178Y murine leukemia cell lines by the inhibition of spermine synthase at 60 uM. The test is classed as functional, Mus musculus.
The test system of test [17] is L5178Y. Nature of the test: Inhibition of growth of L5178Y murine leukemia cell line in percent of control at 60 uM. Also noted: scale not given: the % may be the effect or the level left. The test is classed as functional, Mus musculus. The method, boiled down: as §1
Test [18] deals with L1210. Nature of the test: Inhibition of growth of L1210 murine leukemia cell line in percent of control at 600 uM. In kind it is functional, Mus musculus. Also noted: scale not given: the % may be the effect or the level left. Put shortly:
as §1

Test [19] relates to L1210. Nature of the test: Compound was evaluated for effect on polyamine pools in the L1210 murine leukemia cell lines by the inhibition of spermine synthase at 600 uM. In kind it is functional, Mus musculus.

pIC50, pKi: −log10 of the molar value.

As a reminder, the pIC50 is the negative decadic logarithm of the IC50, by convention in mol/L. As to `Nc1ncnc2c1ncn2C1O[C@H](CI)[C@@H](O)[C@H]1O` (stereo not given in full), the pIC50 in test [1] is 5.70; in test [2] it was 3.52.

Turning to `CSC(F)[C@H]1OC(n2cnc3c(N)ncnc32)[C@H](O)[C@@H]1O` (stereo not given in full), the pIC50 is 6.15 in test [1] and 5.70 in [2].

One may read the pKi as −log10 of the Ki, conventionally taken in molar units. Regarding `Nc1ncnc2c1ncn2C1O[C@H](CSCF)[C@@H](O)[C@H]1O` (stereo not given in full), the Activity in test [3] is given as 0.62 nM/10e6; in test [4] it was 2.93 nM (10e6*cells)-1; in test [5], 0.6 nM (10e6*cells)-1; in [6] it was 0.41 nM (10e6*cells)-1; in [7] it was 2.47 nM (10e6*cells)-1; in [8], 1.32 nM (10e6*cells)-1. Besides, the pIC50 was 3.70 in [1] and 3.52 in test [2]. Also, the results for the Control in [9] and in test [10] were 45% and 67%, respectively. This compound also had a pKi in test [11] of 5.48.

For `CSC[C@H]1O[C@@H](n2cnc3c(N)ncnc32)[C@H](O)[C@@H]1O` [METHYLTHIOADENOSINE], the Activity in test [12] was 3.64 nM (10e6*cells)-1; in test [13], 1.59 nM (10e6*cells)-1; in test [14], 1.24 nM (10e6*cells)-1; in test [15], 3.03 nM (10e6*cells)-1; in [16] it was 0.47 nM (10e6*cells)-1; in test [19] it was 0.2 nM (10e6*cells)-1. In addition, the results for the pIC50 in test [1] and in test [2] were 4.22 and 3.22, respectively. Also, the Control in [17] was 57%; in test [18], 53%.
